Screens deposited in PubChem by Broad Institute.
Most compounds without a hit are left out; they make up all but 3.1% or so of the library.
FGF22 binding: binders of recombinant human FGF22 by thermal shift. hit rate 1.5% among 340,000. AID 651658. activity (Tm shift, normalised), % at 9.99 µM. Q9HCT0. SYPRO orange fluorescence; percent of sucrose octasulfate shift, DMSO zero;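 active = mean Tm shift, scaled 0 neutral to 100 positive control, at about 1.3% or above, every replicate too, limit read from the data; inconclusive = no clear call, values can overlap the other calls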
Target sequence (Q9HCT0 whole entry, looked up): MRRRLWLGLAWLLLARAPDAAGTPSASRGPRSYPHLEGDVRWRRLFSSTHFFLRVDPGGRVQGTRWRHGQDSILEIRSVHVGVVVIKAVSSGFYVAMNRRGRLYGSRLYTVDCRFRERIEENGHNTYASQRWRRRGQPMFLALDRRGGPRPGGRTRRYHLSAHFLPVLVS
EWS-Fli inh: inhibitors of EWS/Fli oncoprotein transcriptional activity | inhibition, % at 12.6 µM | hit rate 0.67% among 350,000 | A673 NR0B1-luciferase reporter, viability-normalised;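 active = mean inhibition of at least 50% after viability correction, with every replicate also passing that limit; inconclusive = mean reaches 50% but only one of two replicates passes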;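 note: firefly luciferase signal divided by Alamar Blue viability fluorescence both relative to DMSO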
PAX8 inh HTS: lowers PAX8-driven luciferase in RMG-I cells; RMG-I TPO-luciferase reporter, SteadyGlo, 24 h; inhibition, % at 12.6 µM; hit rate 1.2% among 360,000;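 active = mean replicate inhibition at least 60% with every replicate also reaching 60%; inconclusive = only one of the two criteria is met; inactive = mean below 60% and not all replicates reaching 60%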;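 note: luciferase light reporting Pax8 driven TPO promoter activity; plate controls were median of neutral control wells for no effect and mitoxantrone controls for full effect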
Env fusion inh: blocks HIV Env-driven cell-cell fusion | HeLa-JRFL Env/CEM21 cell fusion, luciferase | hit rate 1.1% among 360,000 | inhibition, % at 12.3 µM | AID 651610;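 active = mean replicate inhibition score of at least 50 and every replicate individually at or above 50; inconclusive = only one of the two criteria met; inactive = mean below 50 and not all replicates reaching 50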;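 note: 0% = plate neutral controls and 100% = maraviroc near 300 nM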
PGC1a acetyl inh: PGC1a acetylation modulation, inhibitor mode. U2OS PGC1a acetylation, AlphaScreen anti-acetyl-lysine; with virally co-expressed GCN5 acetyltransferase. inhibition, % at 15.6 µM. hit rate 0.17% among 350,000. AID 651687;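 active = every replicate shows inhibition of at least 40%; inconclusive = mean inhibition at least 40% but some replicate below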;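 note: 0% = neutral control wells and 100% = positive control wells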
FN deposition inh: fibronectin deposition inhibition | AH1F fibroblasts, Alexa488-fibronectin deposition fluorescence, overnight | inhibition, % at 12.6 µM | hit rate 0.086% among 350,000;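 active = mean inhibition across replicates of 30% or more, regardless of how many single replicates reach that level; inconclusive = mean under 30% yet at least half of replicates reach 30%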;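 note: positive control wells lacked labelled fibronectin entirely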
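Schedule: 1 h cell adhesion before compound, then overnight fibronectin incubation; test system: AH1F fibroblast monolayer depositing Alexa488-labelled fibronectin into matrix; quantity: 10000 AH1F cells per well; probe or stimulus: fluorescent fibronectin at 24 nM final; signal: fluorescence, ex 485 nm, em 525 nm; evaluation: percent inhibition as loss of matrix-bound fibronectin fluorescence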
* marks the source's active call; other numbers are inactive results; ? = inconclusive; nt = no result given; [ ] = another dose, or the depositor's remark.

SMILES | FGF22 binding | EWS-Fli inh | PAX8 inh HTS | Env fusion inh | PGC1a acetyl inh | FN deposition inh
CC1=NN(c2ccccc2)C(=O)/C1=C\c1cn(CCC#N)nc1-c1ccc(Cl)cc1 | 44* | -14 | -6 | 26 | -5 | -6
C[C@H](CO)N1C[C@H](C)[C@@H](CN(C)C(=O)Cc2ccccc2)OCCCC[C@H](C)Oc2ccc(NC(=O)Nc3ccc(C(F)(F)F)cc3)cc2C1=O | -1 | 11 | 87* | 29[16.7 µM] | nt | nt
N#C[C@H]1[C@H](c2ccccc2C2=CCCCC2)[C@@H](CO)N1S(=O)(=O)c1ccccc1 | 0 | 4 | -23 | nt | 8 | 67*
O=C(N[C@H]1CC[C@@H](CCn2cc(C3(O)CCCC3)nn2)O[C@@H]1CO)C1CCOCC1 | 0 | -2 | -7 | 11[16.7 µM] | -5 | 13
CCc1ccc2c(c1)C(=O)C(=O)N2CCS(=O)(=O)c1ccccc1 | 0 | nt | -15 | -1 | 8 | 0
Cc1ccc(Nc2nc(N)c(C#N)c(CC#N)c2C#N)cc1 | 44* | -22 | 5 | -5 | 1 | 15
CCOCCOC(=O)C(C)Oc1ccc(Oc2ncc(Cl)cc2Cl)cc1 (stereo unspecified) | 0 | 4 | 71* | nt | -7 | -2
CN1c2ccc(-c3ccccc3F)cc2[C@@H]2[C@@H](CCN2C(=O)NC2CCCC2)[C@@H]1CO | 0 | 11 | 0 | nt | -10 | -9
O=C(CC1CC1)N1CC[C@@H]2[C@@H](CO)Nc3ccc(-c4cccc(F)c4)cc3[C@@H]21 | 0 | 1 | 11 | nt | 14 | 16
COc1ccc(N(C)S(=O)(=O)c2ccc(C)cc2)c([N+](=O)[O-])c1 | 0 | 5 | 23 | -1 | -2 | -1
C[C@@H]1CN([C@H](C)CO)C(=O)c2cc(NS(=O)(=O)c3cn(C)cn3)ccc2O[C@@H]1CN(C)C(=O)Nc1ccc(F)cc1 | nt | 0 | 13 | -11[16.7 µM] | 5 | nt
Cc1cccc(S(=O)(=O)N2C[C@H](O)COC[C@H]3O[C@@H](CC(=O)NCCCN4CCOCC4)CC[C@@H]32)c1 | 0 | -7 | -6 | nt | -1 | -4
CN(C(=O)c1ccccc1C(=O)OCC(=O)NCc1ccccc1)C1CCCCC1 | 0 | -2 | 20 | 11 | nt | 8
CCOC(=O)C1CCCN(C(=O)/C=C/c2cc(OC)c(OC)c(OC)c2)C1 (stereo unspecified) | 44* | 4 | 2 | -7 | 3 | 16
COc1cccc(CNC(=O)[C@@H]2N[C@@H]3c4ccc(/C=C/c5ccccc5)c(=O)n4C[C@@H]3[C@H]2CO)c1 | nt | 3 | 13 | nt | -2 | nt
COc1ccccc1C(=O)N1C[C@@H]2[C@H](c3ccccc31)[C@@H](CO)N2C(=O)C1CC1 | nt | 10 | -4 | nt | -1 | 0
CC(C)NC(=O)N[C@@H]1C=C[C@@H](CC(=O)NCCCN(C)C)O[C@@H]1CO | 0 | 1 | -1 | 12[16.7 µM] | 4 | 10
COc1ccc(OC)c(N=C2C(=O)Nc3ccccc32)c1 | nt | nt | -4 | -44 | 0 | 3
Cc1cccc(NC(=O)C2CCN(S(=O)(=O)c3cccc4nsnc34)CC2)n1 | nt | nt | 3 | 16 | -17 | 10
CC(=O)N1[C@H](CO)[C@H](c2ccccc2)C12CN(C(=O)c1cnccn1)C2 | 0 | -3 | nt | nt | 4 | nt
N#C/C(=C\c1ccc(O)cc1)C(=O)NCc1ccccc1 | 0 | 10 | -4 | -12 | 11 | -3
C[C@@H]1CN([C@@H](C)CO)C(=O)c2cc(C#CC3(O)CCCC3)cnc2O[C@@H]1CN(C)Cc1ccccn1 | 0 | -9 | -6 | nt | 6 | nt
O=C(C[C@@H]1C[C@H]2c3cc(NC(=O)Nc4ccc(F)cc4)ccc3O[C@H]2[C@@H](CO)O1)NCC1CC1 | 0 | -5 | 2 | nt | nt | 0
O=C(Nc1ccc(CN2CCOCC2)cc1)c1cc2ccccn2n1 | 0 | 56* | 9 | 21 | 0 | 1
COc1ccc(/C=N/NC(=O)c2ccoc2C)cc1COc1c(C)cccc1C | nt | nt | 2 | 76* | -2 | -2
SMILES | FGF22 binding | EWS-Fli inh | PAX8 inh HTS | Env fusion inh | PGC1a acetyl inh | FN deposition inh
COc1ccc2c3c(n(C)c2c1)[C@@H](CO)N(Cc1ccncc1)CC31CN(C(=O)Cc2ccncc2)C1 | 0 | 0 | 11 | nt | 0 | nt
Cc1ccc(-n2ncc3c(N4CCN(c5ccccc5)CC4)ncnc32)c(C)c1 | nt | nt | 35 | 90* | -5 | -5
O=C(OC(C(=O)Nc1ccc(Cl)cc1C(F)(F)F)c1ccccc1)c1c(Cl)cccc1Cl (stereo unspecified) | 0 | -1 | 16 | 73* | nt | -5
O=C(Nc1ccc2ccccc2n1)c1ccccc1Cl | 0 | 2 | -149 | -139 | 5 | 0
C[C@@H]1CN([C@H](C)CO)C(=O)c2cc(N(C)C)ccc2O[C@@H](C)CCCCO[C@H]1CN(C)S(=O)(=O)c1ccc(Cl)cc1 | nt | -30 | 55 | 4[16.7 µM] | -11 | nt
Cc1cc(O)c(-c2cc(O)c(C)cc2O)cc1O | 0 | 70* | ? | -9 | -32 | 37*
CCOc1cc(CNc2nn[nH]n2)ccc1OCC(=O)NC(C)(C)C | 44* | -2 | 5 | 6 | 7 | -9
COc1ccc2nc(C)cc(SCC(=O)Nc3c(C)cc(C)cc3C)c2c1 | nt | nt | nt | -1 | -1 | 4
O=C(COc1ccc(Cl)cc1)NCc1nnc(SCC(=O)N2CCCC2)o1 | 43* | 2 | -8 | 12 | nt | -2
CC(C)C1CC(N(C)C)=CC(=S)N1 (stereo unspecified) | 1 | 16 | 78* | 58* | nt | -9
O=C1[C@@H]2[C@@H](CC(COc3ccccc3)=C([C@H](O)c3ccccc3)[C@@H]2CO)C(=O)N1Cc1ccccc1 | 0 | -2 | 3 | 12[16.7 µM] | 10 | nt
